Measured values taken from ChEMBL document CHEMBL3611998, “Syntheses and studies of new forms of N-sulfonyloxy β-lactams as potential antibacterial agents and β-lactamase inhibitors” (Bioorg Med Chem, 2015).
Active and inactive are the calls of the source. No cut-off for these calls is given here.

Experiments:
Mycolicibacterium vaccae [1] = assay: Antimicrobial activity against Mycobacterium vaccae IMET 10670 at 2 mM incubated for 48 hrs by agar diffusion assay; format: functional; settings: for zone of inhibition at 2000 µM: IMET 10670, 48 h, read-out: DIZ
In short: (§1)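 Seeded-agar well diffusion: 2 mM test solution (from 20 mM DMSO stock, diluted 10-fold in MeOH), 50 μL per 9.0 mm well. Inoculum was 0.1 mL of a 0.5 McFarland saline suspension ([…]) in 34 mL Mueller-Hinton No. 2 agar. Incubation was at 37 °C for 48 h, with plates photographed after 3 days. Zone diameters were measured by caliper.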

Acinetobacter baumannii = assay: Antimicrobial activity against Acinetobacter baumannii ATCC 17961 at 2 mM incubated for 20 hrs by agar diffusion assay; format: functional; settings: for zone of inhibition at 2000 µM: ATCC 17961, 20 h, read-out: DIZ
In short: (§2)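 The test solution was made as 20 mM in DMSO and diluted 10-fold in MeOH to 2 mM. Overnight LB cultures were adjusted to a 0.5 McFarland standard ([…] in 0.9% saline), and 0.1 mL was seeded into 34 mL Mueller-Hinton No. 2 agar at 47–50 °C. 50 μL was placed in 9.0 mm wells. Plates were incubated at 37 °C for 20 h, and inhibition zone diameters were measured by caliper.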

Burkholderia dolosa = assay: Antimicrobial activity against Burkholderia dolosa at 2 mM incubated for 20 hrs by agar diffusion assay; format: functional; settings: read-out: DIZ; in short: as §2
Pseudomonas aeruginosa [2] = assay: Antimicrobial activity against wild type Pseudomonas aeruginosa K799 at 2 mM incubated for 20 hrs by agar diffusion assay; format: functional; settings: K799, 20 h, read-out: DIZ; in short: as §2
Pseudomonas aeruginosa [3] = assay: Antimicrobial activity against Pseudomonas aeruginosa K799/61 at 2 mM incubated for 20 hrs by agar diffusion assay; format: functional; settings: K799/61, 20 h, read-out: DIZ; in short: as §2
Escherichia coli [4] = assay: Antimicrobial activity against Escherichia coli DC0 at 2 mM incubated for 20 hrs by agar diffusion assay; format: functional; settings: for zone of inhibition at 2000 µM: DC0, 20 h, read-out: DIZ; in short: as §2
Escherichia coli [5] = assay: Antimicrobial activity against Escherichia coli DC2 assessed as very very unclear inhibition zone at 2 mM incubated for 20 hrs by agar diffusion assay; format: functional; settings: DC2, 20 h, read-out: DIZ; in short: as §2
Bacillus spizizenii [6] = assay: Antimicrobial activity against Bacillus subtilis ATCC 6633 at 2 mM incubated for 20 hrs by agar diffusion assay; format: functional; settings: ATCC 6633, 20 h, read-out: DIZ; in short: as §2
Staphylococcus aureus [7] = assay: Antimicrobial activity against Staphylococcus aureus SG511 at 2 mM incubated for 20 hrs by agar diffusion assay; format: functional; settings: for zone of inhibition at 2000 µM: SG511, 20 h, read-out: DIZ; in short: as §2
Micrococcus luteus [8] = assay: Antimicrobial activity against Micrococcus luteus ATCC 10240 at 2 mM incubated for 20 hrs by agar diffusion assay; format: functional; settings: for zone of inhibition at 2000 µM: ATCC 10240, 20 h, read-out: DIZ; in short: as §2
Mycolicibacterium vaccae [9] = assay: Antimicrobial activity against Mycobacterium vaccae IMET 10670 assessed as very unclear inhibition zone at 2 mM incubated for 48 hrs by agar diffusion assay; format: functional; settings: IMET 10670, 48 h, read-out: DIZ; in short: as §1
Escherichia coli [10] = assay: Antimicrobial activity against Escherichia coli DC2 at 2 mM incubated for 20 hrs by agar diffusion assay; format: functional; settings: for zone of inhibition at 2000 µM: DC2, 20 h, read-out: DIZ; in short: as §2
[11] = Inhibition of beta-lactamase KPC-2 (unknown origin) using nitrocefin substrate incubated for 10 mins
In short: (§3)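 Enzyme was preincubated with inhibitor at rt for 10 min in 50 mM sodium phosphate pH 7 with 0.1 mg/mL BSA. Inhibitor was tested at final concentrations of 160 μM to 3 nM (1:3 series, 8 points). Nitrocefin was then added at 50 μM, and hydrolysis was followed as OD 495 nm over time.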

[12] = Inhibition of beta-lactamase CTX-M-14 (unknown origin) using nitrocefin substrate incubated for 10 mins; in short: as §3
[13] = Inhibition of beta-lactamase OXA-48 (unknown origin) using nitrocefin substrate incubated for 10 mins; in short: as §3
[14] = Inhibition of beta-lactamase AmpC (unknown origin) using nitrocefin substrate incubated for 10 mins; in short: as §3
[15] = Inhibition of beta-lactamase SHV-12 (unknown origin) using nitrocefin substrate incubated for 10 mins
In short: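 SHV-12 was added as 50 μL of a 0.111 mg/mL solution and preincubated for 10 min at rt with inhibitor (final 160 μM to 3 nM, 1:3 dilutions). Buffer was 50 mM sodium phosphate pH 7 with 0.1 mg/mL BSA. Reaction was started with 10 μM nitrocefin and followed as OD 495 nm over time.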

[16] = Inhibition of beta-lactamase PAM-2035 (unknown origin) using nitrocefin substrate incubated for 10 mins
[17] = Inhibition of beta-lactamase NDM1 (unknown origin) using imipenem substrate incubated for 10 mins
In short: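 NDM-1 was added as 50 μL of a 0.110 mg/mL solution and preincubated with inhibitor (final 160 μM to 3 nM, 8-point 1:3 series) for 10 min at rt. Buffer was 50 mM sodium phosphate pH 7 with 0.1 mg/mL BSA. 10 μM imipenem was then added, and its disappearance was monitored over time.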

Staphylococcus aureus [18] = assay: Antimicrobial activity against Staphylococcus aureus SG511 assessed as unclear inhibition zone at 2 mM incubated for 20 hrs by agar diffusion assay; format: functional; settings: SG511, 20 h, read-out: DIZ; in short: as §2
Micrococcus luteus [19] = assay: Antimicrobial activity against Micrococcus luteus ATCC 10240 assessed as unclear inhibition zone at 2 mM incubated for 20 hrs by agar diffusion assay; format: functional; settings: ATCC 10240, 20 h, read-out: DIZ; in short: as §2
Mycolicibacterium vaccae [20] = assay: Antimicrobial activity against Mycobacterium vaccae IMET 10670 assessed as unclear inhibition zone at 2 mM incubated for 48 hrs by agar diffusion assay; format: functional; settings: IMET 10670, 48 h, read-out: DIZ; in short: as §1
Bacillus spizizenii [21] = assay: Antimicrobial activity against Bacillus subtilis ATCC 6633 assessed as very unclear inhibition zone at 2 mM incubated for 20 hrs by agar diffusion assay; format: functional; settings: ATCC 6633, 20 h, read-out: DIZ; in short: as §2
Micrococcus luteus [22] = assay: Antimicrobial activity against Micrococcus luteus ATCC 10240 assessed as very unclear inhibition zone at 2 mM incubated for 20 hrs by agar diffusion assay; format: functional; settings: ATCC 10240, 20 h, read-out: DIZ; in short: as §2
Staphylococcus aureus [23] = assay: Antimicrobial activity against Staphylococcus aureus SG511 assessed as very unclear inhibition zone at 2 mM incubated for 20 hrs by agar diffusion assay; format: functional; settings: SG511, 20 h, read-out: DIZ; in short: as §2

SMILES | zone of inhibition at 2000 µM (Mycolicibacterium vaccae [1]) [mm] | zone of inhibition at 2000 µM (Acinetobacter baumannii) [mm] | zone of inhibition at 2000 µM (Burkholderia dolosa) [mm] | zone of inhibition at 2000 µM (Pseudomonas aeruginosa [2]) [mm] | zone of inhibition at 2000 µM (Pseudomonas aeruginosa [3]) [mm] | zone of inhibition at 2000 µM (Escherichia coli [4]) [mm] | zone of inhibition at 2000 µM (Escherichia coli [5]) [mm] | zone of inhibition at 2000 µM (Bacillus spizizenii [6]) [mm] | zone of inhibition at 2000 µM (Staphylococcus aureus [7]) [mm] | zone of inhibition at 2000 µM (Micrococcus luteus [8]) [mm] | also measured
O=C1CC(CBr)N1OS(=O)(=O)c1cccs1 (stereo not given) | 0 | 0 | 0 | 0 | 0 | 0 | 16 | 0 | 0 | 0 | 
Cc1ccc(S(=O)(=O)ON2C(=O)CC2CSC2=NCCS2)cc1 (stereo not given) |  | 0 | 0 | 0 | 0 | 0 | 14 | 0 |  | 0 | diameter of the inhibition zone (DIZ) (Mycolicibacterium vaccae [1]): Active; diameter of the inhibition zone (DIZ) (Staphylococcus aureus [7]): Active
O=C1CC(CBr)N1OS(=O)(=O)c1cccc2ccccc12 (stereo not given) |  | 0 | 0 | 0 | 0 | 0 |  | 12 |  |  | zone of inhibition at 2000 µM (Mycolicibacterium vaccae [9]): 16 mm; zone of inhibition at 2000 µM (Escherichia coli [10]): 0 mm; Ki [11]: > 160 µM; Ki [12]: > 160 µM; Ki [13]: 4.67 µM; Ki [14]: > 160 µM; Ki [15]: 0.198 µM; Ki [16]: > 160 µM; Ki [17]: > 160 µM; zone of inhibition at 2000 µM (Staphylococcus aureus [18]): 14 mm; zone of inhibition at 2000 µM (Micrococcus luteus [19]): 13.5 mm
COc1ccc(S(=O)(=O)ON2C(=O)CC2CBr)cc1 (stereo not given) |  | 0 | 0 | 0 | 0 | 0 | 15 |  | 0 | 0 | zone of inhibition at 2000 µM (Mycolicibacterium vaccae [20]): 17 mm; zone of inhibition at 2000 µM (Bacillus spizizenii [21]): 11 mm
CCOC(=O)c1cn(CC2CC(=O)N2OS(=O)(=O)c2ccc(C)cc2)nn1 (stereo not given) | 0 | 0 | 0 | 0 | 0 | 0 |  |  | 0 | 0 | zone of inhibition at 2000 µM (Escherichia coli [10]): 0 mm; zone of inhibition at 2000 µM (Bacillus spizizenii [21]): 15 mm
O=C1CC(CBr)N1OS(=O)(=O)c1ccc([N+](=O)[O-])cc1 (stereo not given) | 0 | 11 | 0 | 0 | 0 | 0 | 14 | 14 |  | 0 | diameter of the inhibition zone (DIZ) (Staphylococcus aureus [7]): Active
CC(C)c1cc(C(C)C)c(S(=O)(=O)ON2C(=O)CC2CBr)c(C(C)C)c1 (stereo not given) |  | 0 | 0 | 0 | 0 | 0 |  | 0 | 0 |  | zone of inhibition at 2000 µM (Mycolicibacterium vaccae [20]): 14 mm; diameter of the inhibition zone (DIZ) (Escherichia coli [10]): Active; Ki [11]: > 160 µM; Ki [12]: > 160 µM; Ki [13]: > 160 µM; Ki [14]: > 160 µM; Ki [15]: > 160 µM; Ki [16]: > 160 µM; Ki [17]: > 160 µM; zone of inhibition at 2000 µM (Micrococcus luteus [22]): 19 mm
CN(C)c1cccc2c(S(=O)(=O)ON3C(=O)CC3CBr)cccc12 (stereo not given) | 16 | 0 | 0 | 0 | 0 |  | 14 | 0 | 13 | 12 | diameter of the inhibition zone (DIZ) (Escherichia coli [4]): Active
O=C1CC(CBr)N1OS(=O)(=O)c1ccc([N+](=O)[O-])cc1[N+](=O)[O-] (stereo not given) | 32 | 0 | 0 | 0 | 0 | 0 | 15 | 22 |  |  | zone of inhibition at 2000 µM (Staphylococcus aureus [18]): 14 mm; zone of inhibition at 2000 µM (Staphylococcus aureus [23]): 23 mm; zone of inhibition at 2000 µM (Micrococcus luteus [22]): 16 mm
Cc1ccc(S(=O)(=O)ON2C(=O)CC2CBr)cc1 (stereo not given) |  |  | 0 | 0 | 0 | 0 | 13 |  |  |  | zone of inhibition at 2000 µM (Mycolicibacterium vaccae [20]): 17 mm; diameter of the inhibition zone (DIZ) (Acinetobacter baumannii): Active; zone of inhibition at 2000 µM (Bacillus spizizenii [21]): 11 mm; diameter of the inhibition zone (DIZ) (Staphylococcus aureus [7]): Active; diameter of the inhibition zone (DIZ) (Micrococcus luteus [8]): Active
Cc1ccc(S(=O)(=O)ON2C(=O)CC2Cn2cc(CNC(=O)c3ccccc3)nn2)cc1 (stereo not given) | 0 | 0 | 0 | 0 | 0 | 0 |  | 0 | 0 | 0 | zone of inhibition at 2000 µM (Escherichia coli [10]): 0 mm
